{"data": "Published values from different studies", "note": "Compare with care: the assays were run in different laboratories."}
{"SMILES": "O=c1c2c([nH]c3ccc(F)c(Oc4ccc(OC(F)(F)F)cc4)c13)CCCC2", "assay": "metabolic stability", "system": "mouse, liver microsomes", "conditions": "1 µM, pH 7.4", "measurement": "microsomal CLint", "result": "49 µL/min/mg"}
{"SMILES": "CC(C)n1ncc2c(C(=O)NCC3(F)CNC3)cc(C3CC3)nc21", "assay": "metabolic stability", "system": "mouse, liver microsomes", "measurement": "scaled CLint", "result": "78.2 mL/min/kg"}
{"SMILES": "CNS(=O)(=O)c1ccc(Nc2ncc(C(F)(F)F)c([C@H]3CC[C@@](C)(O)CC3)n2)c(C)c1", "system": "rat, plasma", "conditions": "intravenous, 2 mg/kg", "measurement": "Vd", "result": "1 L/kg"}
{"SMILES": "CNCCNC(=O)c1cc(C(C)C)nc2c1cnn2C(C)C", "assay": "metabolic stability", "system": "mouse, liver microsomes", "measurement": "scaled CLint", "result": "694 mL/min/kg"}
{"SMILES": "Cc1cc(S(=O)(=O)N[C@]2(C)C[C@H](N3CCN(CC4CCN(c5ccc6c(c5F)n(C)c(=O)n6C5CCC(=O)NC5=O)CC4)CC3)C2)ccc1Nc1ncc(C(F)(F)F)c(N2CCC[C@](C)(O)C2)n1 (some centres unmarked)", "system": "rat, plasma", "conditions": "intravenous, 2 mg/kg", "measurement": "Vd", "result": "42 L/kg"}
{"SMILES": "C[C@H]1Oc2cc(cnc2N)-c2c(nn(C)c2C#N)CN(C)C(=O)c2ccc(F)cc21", "system": "male Sprague-Dawley rat, plasma", "conditions": "oral, 5 mg/kg, single dose", "measurement": "Vd/F", "result": "20 L/kg"}
{"SMILES": "CC1(C)NC(=O)N(c2ccc(F)c(F)c2)C1=O", "assay": "metabolic stability", "system": "mouse, liver microsomes", "measurement": "microsomal CLint", "result": "7 µL/min/mg"}
{"SMILES": "CC(C)n1ncc2c(C(=O)NCC3(C)CNC3)cc(C3CC3)nc21", "assay": "metabolic stability", "system": "mouse, liver microsomes", "measurement": "scaled CLint", "result": "< 38 mL/min/kg"}
{"SMILES": "O=c1c2ccc(Oc3cccc(OC(F)(F)F)c3)cc2[nH]c2cc(Cl)cc(F)c12", "assay": "metabolic stability", "system": "mouse, liver microsomes", "conditions": "1 µM, pH 7.4", "measurement": "microsomal CLint", "result": "24.3 µL/min/mg"}
{"SMILES": "Cc1cc(S(=O)(=O)NC2CC(N3CCN(CC4CCN(c5ccc(NC6CCC(=O)NC6=O)cc5C)CC4)CC3)C2)ccc1Nc1ncc(C(F)(F)F)c(N2CCC[C@](C)(O)C2)n1 (some centres unmarked)", "system": "rat, plasma", "conditions": "intravenous, 2 mg/kg", "measurement": "Vd", "result": "9 L/kg"}
{"SMILES": "O=c1c2c([nH]c3ccc(Oc4ccc(OC(F)(F)F)cc4)cc13)CCCC2", "assay": "metabolic stability", "system": "mouse, liver microsomes", "conditions": "1 µM, pH 7.4", "measurement": "microsomal CLint", "result": "39 µL/min/mg"}
{"SMILES": "Cc1cc(S(=O)(=O)NC2CC(N3CCN(CC4CCN(c5cccc6c5n(C)c(=O)n6C5CCC(=O)NC5=O)CC4)C4(CC4)C3)C2)ccc1Nc1ncc(C(F)(F)F)c(N2CCC[C@](C)(O)C2)n1 (some centres unmarked)", "system": "rat, plasma", "conditions": "intravenous, 2 mg/kg", "measurement": "Vd", "result": "82 L/kg"}
{"SMILES": "O=c1c2ccc(OCc3cccc(C(F)(F)F)c3)cc2[nH]c2ccc(Cl)c(F)c12", "assay": "metabolic stability", "system": "mouse, liver microsomes", "conditions": "1 µM, pH 7.4", "measurement": "microsomal CLint", "result": "0.59 µL/min/mg"}
{"SMILES": "CCC(F)(F)c1cc(N2C(=O)NC(C)(C)C2=O)ccc1F", "assay": "metabolic stability", "system": "mouse, liver microsomes", "measurement": "microsomal CLint", "result": "7 µL/min/mg"}
